This passage reports AC50 results from PubChem BioAssay AID623985 (Broad Institute, 2012).

The target of this experiment is PvdQ acylase (Pseudomonas aeruginosa). The experiment in a line: P. aeruginosa PvdQ acylase inhibitors, dose response, biochemical, fluorescence, plate reader, dry powder, set 2 (AID 623985). The following applies: purified PvdQ, 4-MU laurate fluorescence, 60 min. A digest of the protocol: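 Detection: fluorescence, Ex 303–367 nm, Em 440–460 nm; assay system: purified Pseudomonas aeruginosa PvdQ acylase enzyme; input: PvdQ enzyme at 0.02 µM final; probe or stimulus: 0.8 mM 4-MU laurate; times: 30 min enzyme–compound pre-incubation, then 60 min substrate reaction, room temperature; medium: Tris pH 8.0, NaCl, TCEP buffer with Triton X-100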
One may read the AC50 as the concentration at which the activity in the assay is half-maximal. For the molecule `N#CC(c1ccc(C(F)(F)F)cc1)c1cccc(C(F)(F)F)n1` (stereo unspecified), the AC50 was 27 nM.
Regarding `CCCCC(C#N)c1ccc(F)cc1` (stereo unspecified), the AC50 is 45.5 nM.
Turning to `N#Cc1cccc(C(C#N)c2ccc(Cl)cc2)n1` (stereo unspecified), the AC50 was 60.6 nM.
Regarding `N#CC(c1ccc(Cl)cc1)c1ccc(C(F)(F)F)c(Cl)n1` (stereo unspecified), the AC50 is 609 nM.
Next, `N#CC(c1ccc(C(F)(F)F)c(Cl)n1)c1ccc(Cl)cc1F` (stereo unspecified): 484 nM; `N#CC(c1ccc(Cl)cc1)c1cccc(Cl)n1` (stereo unspecified): 17.9 nM.
Next, `N#CC(c1cccc(C(F)(F)F)n1)c1ccc(Cl)cc1F` (stereo unspecified): less than 3 nM.
Consider `N#CC(c1cccc(C(F)(F)F)n1)c1ccccc1OC(F)(F)F` (stereo unspecified), for which the AC50 was 376 nM.
For `N#CC(c1ccc(C(F)(F)F)cc1)c1ccc(C(F)(F)F)c(Cl)n1` (stereo unspecified), the AC50 is 2950 nM.
Next, `CC(C#N)(c1ccc(Cl)cc1)c1ccc(C(F)(F)F)cn1` (stereo unspecified): 1230 nM; `N#Cc1cccc(C(C#N)c2ccc(Cl)cc2Cl)n1` (stereo unspecified): 303 nM.
On to `N#CC(c1ccc(C(F)(F)F)cc1)c1cccc(Cl)n1` (stereo unspecified), for which the half-maximal activity concentration (AC50) is 357 nM.
On to `Cc1ccc(C(C#N)c2ccccc2OC(F)(F)F)nc1C#N` (stereo unspecified), for which the half-maximal activity concentration (AC50) is 328 nM.
Next, `N#Cc1ccc(C(C#N)c2ccc(Cl)cc2Cl)nc1` (stereo unspecified): 1940 nM.
As for `N#CC(c1ccc(F)cc1)c1cccc(C(F)(F)F)n1` (stereo unspecified), the AC50 is 5.02 nM.
As for `CCCCC(C#N)c1ccc(Cl)cc1F` (stereo unspecified), the AC50 was 315 nM.
In the case of `CCCCC(C#N)c1ccc(Cl)cc1` (stereo unspecified), the half-maximal activity concentration (AC50) was 56.9 nM.
Regarding `N#Cc1cccc(C(C#N)c2ccccc2OC(F)(F)F)n1` (stereo unspecified), the AC50 was 227 nM.
Regarding `Cc1ccc(C(C#N)c2ccc(F)cc2)nc1C#N` (stereo unspecified), the AC50 is 96.6 nM.
For `CCCC(C#N)c1ccc(Cl)cc1` (stereo unspecified), the AC50 is 293 nM.
On to `N#CC(c1ccc(Cl)cc1)c1ccc(C(F)(F)F)cn1` (stereo unspecified), for which the AC50 is 171 nM.
Next, `N#CC(c1ccc(C(F)(F)F)c(Cl)n1)c1ccc(Cl)cc1Cl` (stereo unspecified): 2440 nM.
Next, `N#CC(c1ccc(F)cc1)c1ccc(C(F)(F)F)c(Cl)n1` (stereo unspecified): 548 nM.
As for `N#CC(c1cccc(Cl)n1)c1ccc(Cl)cc1Cl` (stereo unspecified), the concentration at half-maximal activity (AC50) is 170 nM.
Next, `CC(C)CC(C#N)c1ccc(Cl)cc1` (stereo unspecified): 203 nM; `Cc1ccc(C(C#N)c2ccc(Cl)cc2)nc1` (stereo unspecified): 150 nM.
Next, `N#Cc1ccc(C(C#N)c2ccc(Cl)cc2)nc1` (stereo unspecified): 1310 nM.
Consider `N#CC(c1ccc(Cl)cc1)c1ncccc1Cl` (stereo unspecified), for which the concentration at half-maximal activity (AC50) is less than 3 nM.
In the case of `N#CC(c1ccc(Cl)cc1Cl)c1ncccc1Cl` (stereo unspecified), the AC50 is 141 nM.
Take `CCCCC(C#N)c1ccc(C(F)(F)F)cc1` (stereo unspecified): the AC50 was 1590 nM.
Next, `N#CC(c1cccc(Cl)n1)c1ccc(Cl)cc1F` (stereo unspecified): 22.4 nM; `N#Cc1cccc(C(C#N)c2ccc(Cl)cc2F)n1` (stereo unspecified): 46.7 nM; `N#CC(CC1CC1)c1ccc(Cl)cc1` (stereo unspecified): 133 nM.
Next, `N#CC(c1cccc(Cl)n1)c1ccccc1OC(F)(F)F` (stereo unspecified): 754 nM; `Cc1cccc(C(C#N)c2ccc(Cl)cc2)n1` (stereo unspecified): 162 nM; `N#CC(c1ccc(C(F)(F)F)c(Cl)n1)c1ccccc1OC(F)(F)F` (stereo unspecified): 597 nM.
Next, `Cc1ccc(C(C#N)c2ccc(Cl)cc2)nc1C#N` (stereo unspecified): 69.7 nM; `COc1cccc(C(C#N)c2ccc(F)cc2)n1` (stereo unspecified): 124 nM.
Turning to `N#CC(c1ccc(Cl)cc1)c1cccc(C(F)(F)F)n1` (stereo unspecified), the AC50 is 4.16 nM.
Turning to `CCCCC(C#N)c1ccc(Cl)cc1Cl` (stereo unspecified), the AC50 was 281 nM.
Regarding `N#CC(c1ccc(Cl)cc1)c1ccc(Cl)cn1` (stereo unspecified), the half-maximal activity concentration (AC50) is 73.3 nM.
